OX1R antag-1 = antagonists of human orexin 1 receptor (OX1R); Orexin/Hypocretin receptor type 1 (Homo sapiens), O43613; OX1R-expressing cells, FRET antagonist read-out; inhibition, % at 6.6 µM; actives 1.8% (n = 330,000); in the data active = inhibition mostly above about 38%, no sharp cut-off; inactive = mostly below about 40%;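 note: 0% = agonist challenge alone and 100% = reference antagonist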
CHO parental Ca = ATP-evoked calcium signal inhibitors, parental CHO, primary screen, counter-screen for OX1R antagonist project, cell-based, fluorescence, Fluo-8 calcium dye | parental CHO-K1, ATP-induced calcium, Fluo-8 fluorescence | inhibition, % at 5.6 µM | actives 0.63% (n = 330,000) | AID 463079, 2010;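 active = inhibition above that plate's mean sample inhibition plus 3 SD, cut at about 26% in these data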;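 note: 0% = ATP-challenged DMSO wells and 100% = DMSO wells without ATP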
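Material: Parental CHO cells | Reagent: ATP | Compound dosing: Single nominal dose of 5.6 µM per compound | Detection: Intracellular calcium via Fluo-8 no-wash fluorescent dye | Read-out: % inhibition of ATP-induced calcium mobilization | Benchmarks: Low control ATP plus DMSO, high control DMSO only | Replicates: Singlicate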
OX1R antag-2 = OX1R (HCRTR1) antagonists, primary screen, fluorescence, CHO/OX1R cells, Fluo-8 calcium, orexin A; Orexin/Hypocretin receptor type 1 (Homo sapiens), O43613; Fluo-8 calcium fluorescence; inhibition, % at 5 µM; actives 0.43% (n = 330,000); AID 434989, 2010;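 active = inhibition above its plate's threshold, mean inhibition of all tested compounds on the plate plus 3 SD, cut at about 37% in these data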;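 note: 0% = orexin A challenge wells and 100% = SB-334867-A antagonist wells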
TAAR1 antagonist = human TAAR1 antagonists, primary screen, Fluo-8 calcium fluorescence, CHO RD-HGA16 cells. actives 1.5% (n = 360,000). Trace amine-associated receptor 1 (Homo sapiens), Q96RJ0. antagonist. inhibition, % at 3 µM;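 active = inhibition above a per-plate cutoff, the mean inhibition of test compounds on that plate plus 3 SD, cut at about 49% in these data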;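 note: 0% = DMSO plus EC80 beta-PEA response and 100% = DMSO alone without agonist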
Target sequence (Q96RJ0 whole entry, looked up): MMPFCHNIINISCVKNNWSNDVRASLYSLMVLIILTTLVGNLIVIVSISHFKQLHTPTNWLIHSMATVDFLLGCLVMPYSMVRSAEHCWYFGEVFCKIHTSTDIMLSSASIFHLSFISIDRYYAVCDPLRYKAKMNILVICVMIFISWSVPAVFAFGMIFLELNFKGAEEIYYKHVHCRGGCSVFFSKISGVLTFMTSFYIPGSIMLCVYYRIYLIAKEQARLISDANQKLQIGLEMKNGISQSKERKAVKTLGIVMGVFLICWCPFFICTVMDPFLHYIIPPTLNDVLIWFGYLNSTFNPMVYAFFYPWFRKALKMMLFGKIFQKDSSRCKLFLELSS
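Test system: hTAAR1-expressing CHO RD-HGA16 cells, Gα16-coupled; Probe or stimulus: EC80 β-phenethylamine stimulus; Compound dosing: single nominal final test compound concentration of 3 µM; Timing: 140 s kinetic read after compound, 140 s after agonist; Signal: Fluo-8 calcium-sensitive fluorescence; Measure: % inhibition of agonist calcium response; Controls: DMSO and EC80 PEA controls.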
TAAR1 ag = human TAAR1 agonists, primary screen, Fluo-8 calcium fluorescence, CHO RD-HGA16 cells; AID 624467, 2012; activation, % at 3 µM; actives 0.99% (n = 360,000); vehicle wells 0%, saturating PEA agonist 100%;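 active = activation above the mean activation of all test compounds in the run plus 3 SD, cut at about 38% in these data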
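System: CHO RD-HGA16 cells carrying human TAAR1 plus Gα16; Incubation: 17-24 h seeding, 75 min 37 °C dye, 30 min RT; Measured by: Fluo-8 fluorescence, 5 s baseline then 140 s kinetic read; Control set: DMSO and PEA EC100; Replication: single well for each compound.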
GPR7 antagonist = GPR7 receptor antagonists, primary screen, cell-based, fluorescence, single concentration. Neuropeptides B/W receptor type 1 (Homo sapiens), P48145. GPR7-expressing cells, fluorescence antagonist assay. inhibition, % at 4.4 µM. actives 1.1% (n = 290,000). AID 1861, 2009; in the data active = inhibition above about 16%, passing the limit was not always enough;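 note: cells stimulated with the agonist NPW; 0% = agonist with vehicle and 100% = vehicle without agonist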
Target sequence (P48145 whole entry, looked up): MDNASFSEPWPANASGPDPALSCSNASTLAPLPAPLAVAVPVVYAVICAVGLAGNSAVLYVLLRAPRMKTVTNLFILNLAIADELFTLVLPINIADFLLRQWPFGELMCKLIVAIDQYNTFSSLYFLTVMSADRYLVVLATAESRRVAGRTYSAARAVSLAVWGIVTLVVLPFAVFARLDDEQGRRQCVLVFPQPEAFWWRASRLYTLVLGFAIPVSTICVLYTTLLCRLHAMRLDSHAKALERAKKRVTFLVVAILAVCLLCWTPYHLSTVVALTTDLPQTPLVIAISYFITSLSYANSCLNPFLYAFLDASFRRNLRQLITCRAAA
TAAR1 nonsel count = nonselective antagonists in TAAR1 counter-screen cells, counter-screen for hTAAR1 antagonist project, cell-based, fluorescence, calcium; inhibition, % at 3 µM; shares compounds with TAAR1 antagonist; actives 77% (n = 2,400); counterscreen cell line, antagonist mode; AID 651780, 2012; in the data active = inhibition above about 22%;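 note: CHO-Ga16 host cells stimulated with ATP at an EC80 level; 0% = agonist EC80 plus vehicle and 100% = vehicle without agonist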
TAAR1 ant conf = human TAAR1 antagonists, retest of hits, confirmation, cell-based, fluorescence; shares compounds with TAAR1 antagonist; TAAR1-expressing cells, fluorescence antagonist read-out; inhibition, % at 3 µM; actives 40% (n = 2,400); AID 651785, 2012; in the data active = inhibition above about 49%;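 note: CHO-Ga16 host cells challenged with agonist PEA near its EC80; 0% = agonist at EC80 plus vehicle and 100% = vehicle with no agonist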
Ga16 ag counter = calcium activation in Ga16-expressing cells, counter-screen for TAAR1 antagonist project, cell-based, fluorescence. activation, % at 3 µM. agonist counterscreen. actives 18% (n = 2,400). shares compounds with TAAR1 antagonist; in the data active = activation above about 12%;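 note: 0% = vehicle wells and 100% = saturating stimulus response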
TAAR1 ag counter = TAAR1 activation by candidate antagonists – cell-based, fluorescence, counter-screen for TAAR1 antagonist project; activation, % at 3 µM; actives 2% (n = 2,400); AID 651955, 2012; hTAAR1 cell line, agonist mode; shares compounds with TAAR1 antagonist; in the data active = activation above about 37%;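 note: CHO cells stably expressing TAAR1 with calcium dye readout; 0% = DMSO vehicle and 100% = full agonist response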
An asterisk follows results filed as active. Rows were chosen to be rich in hits. Some 4.6% of all compounds tested hit in one or more screens of this group.

N#C/C(=C\c1ccc([N+](=O)[O-])o1)c1nc2ccccc2[nH]1 was read as OX1R antag-1 14, CHO parental Ca 7, OX1R antag-2 4, TAAR1 antagonist 66*, TAAR1 ag 17, GPR7 antagonist 5, TAAR1 nonsel count 49*, TAAR1 ant conf 61*, Ga16 ag counter 20* and TAAR1 ag counter 25.
Screening Cc1ccccc1C(=O)Oc1ccc(Sc2ccc(O)cc2)cc1 returned OX1R antag-1 24, CHO parental Ca -17, OX1R antag-2 4, TAAR1 antagonist 61*, TAAR1 ag 10, GPR7 antagonist -17, TAAR1 nonsel count 18, TAAR1 ant conf 15, Ga16 ag counter -1 and TAAR1 ag counter 0.
`Cc1nc2ccc(NC(=O)c3ccc(S(=O)(=O)N(C)c4ccccc4)cc3)cc2s1` gave OX1R antag-1 4, CHO parental Ca -9, OX1R antag-2 -13, TAAR1 antagonist 59*, TAAR1 ag 21, GPR7 antagonist -10, TAAR1 nonsel count 33*, TAAR1 ant conf 53*, Ga16 ag counter 11 and TAAR1 ag counter 6.
Screening COC(=O)c1cc2c(c3c4cc(F)ccc4n(S(=O)(=O)c4ccc(C)cc4)c13)C(=O)N(C)C2 returned TAAR1 antagonist -5 and TAAR1 ag -2.
For O=C(Nc1cccc(NC(=O)c2ccc(-c3cccc(Br)c3)o2)c1)c1ccco1 the results were OX1R antag-1 26, CHO parental Ca -10, OX1R antag-2 11, TAAR1 antagonist 52*, TAAR1 ag 16, GPR7 antagonist 0, TAAR1 nonsel count 25*, TAAR1 ant conf 48, Ga16 ag counter 8 and TAAR1 ag counter 5.
Screening COc1ccc([C@H]2C[C@H](O)[C@@H](n3cc(COC(=O)c4ccccc4)nn3)CN2C(=O)C2CCCCC2)cc1 returned TAAR1 antagonist 19 and TAAR1 ag 0.
Screening CCOc1ccc(/C=C/C(=O)Nc2ccccc2C(F)(F)F)cc1 returned OX1R antag-1 19, CHO parental Ca 2, OX1R antag-2 -16, TAAR1 antagonist -20, TAAR1 ag -1 and GPR7 antagonist -3.
Cc1ccc(SC(C)C(=O)NCCC2=CCCCC2)cc1 (configuration not stated) was read as OX1R antag-1 8, CHO parental Ca -6, OX1R antag-2 -20, TAAR1 antagonist -33, TAAR1 ag 0 and GPR7 antagonist -2.
For O=C(Cc1ccc(Cl)cc1)Nc1cccc(-c2nnc(-c3ccco3)o2)c1 the results were OX1R antag-1 16, CHO parental Ca -3, OX1R antag-2 -18, TAAR1 antagonist 62*, TAAR1 ag 18, GPR7 antagonist 1, TAAR1 nonsel count 27*, TAAR1 ant conf 40, Ga16 ag counter 11 and TAAR1 ag counter 11.
Screening O=C(NNC(=S)NCc1ccccc1)c1cccc([N+](=O)[O-])c1 returned OX1R antag-1 24, CHO parental Ca -1, OX1R antag-2 -7, TAAR1 antagonist -25, TAAR1 ag 1 and GPR7 antagonist -4.
For O=C(N/N=C/c1cccc(O)c1)c1ccc(COc2ccccc2Br)cc1 the results were OX1R antag-1 37, CHO parental Ca -20, OX1R antag-2 -14, TAAR1 antagonist 91*, TAAR1 ag 0, GPR7 antagonist -13, TAAR1 nonsel count 27*, TAAR1 ant conf 78*, Ga16 ag counter 4 and TAAR1 ag counter 5.
Screening COc1cc(NC(=O)[C@@H](Cc2ccccc2)NC(=O)[C@H]2O[C@@H](n3ccc(=O)[nH]c3=O)[C@H](O)[C@@H]2O)cc(OC)c1OC returned TAAR1 antagonist -4 and TAAR1 ag 0.
Cc1cc(C(=O)N2CCCC(CO)(Cc3ccc(F)cc3F)C2)nn1C (configuration not stated) was read as TAAR1 antagonist 6 and TAAR1 ag 3.
`O=C(NCCc1ccc(F)cc1)c1cccc(NC(=O)c2ccccc2)c1` gave OX1R antag-1 18, CHO parental Ca 6, OX1R antag-2 -6, TAAR1 antagonist 61*, TAAR1 ag 14, GPR7 antagonist -7, TAAR1 nonsel count 33*, TAAR1 ant conf 51*, Ga16 ag counter 9 and TAAR1 ag counter 9.
Screening O=C1c2ccccc2C(Nc2ccc3c(c2)OCCO3)N1Cc1ccc2c(c1)OCO2 (configuration not stated) returned OX1R antag-1 18, CHO parental Ca -2, OX1R antag-2 -8, TAAR1 antagonist 63*, TAAR1 ag 0, GPR7 antagonist 9, TAAR1 nonsel count 16, TAAR1 ant conf 29, Ga16 ag counter 7 and TAAR1 ag counter 15.
O=C(N/N=C/c1cccc(OC(=O)c2ccccc2Cl)c1)c1cccnc1 was read as OX1R antag-1 14, CHO parental Ca -21, OX1R antag-2 -16, TAAR1 antagonist 54*, TAAR1 ag 14, GPR7 antagonist -6, TAAR1 nonsel count 21, TAAR1 ant conf 33, Ga16 ag counter 9 and TAAR1 ag counter 12.
CC1(C(=O)NS(=O)(=O)c2ccc(F)cc2F)CCN1C(=O)C1(c2ccc(Cl)cc2)CC1 (configuration not stated) was read as TAAR1 antagonist -4 and TAAR1 ag 0.
Oc1ccccc1C1=NN(c2ccccc2)C(c2ccc(F)cc2)C1 (configuration not stated) was read as TAAR1 antagonist -12, TAAR1 ag 2 and GPR7 antagonist -12.

Source: PubChem BioAssay
